In ChEMBL document CHEMBL4024771, “Optimization of Orally Bioavailable Enhancer of Zeste Homolog 2 (EZH2) Inhibitors Using Ligand and Property-Based Design Strategies: Identification of Development Candidate …” (J Med Chem, 2018):
In brackets after ≈: the same amount, converted by molar mass.

What was measured:
[1] = Kinetic solubility of the compound; format: physicochemical; conditions: for solubility kinetic: read-out: Kinetic_solubility
KARPAS-422 = experiment: Antiproliferative activity against human KARPAS422 cells after 72 hrs by resazurin assay; format: functional, cell-based
[2] = Passive permeability in MDCK cells at 2 uM after 90 mins by LC-MS/MS analysis; format: ADME, cell-based, Canis lupus familiaris; conditions: dog; for Papp at […], 2 µM: MDCK, read-out: permeability; for permeability: mdck, 2 µM
Summary of the method: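 Low-efflux MDCK cells (MDCK-LE) on 96-well inserts, used on day 4. Monodirectional transport of 2 μM drug in transport buffer with 0.1% DMSO at 37 °C. Donor and receiver sampled at 0 and 90 min for LC−MS/MS. Donor pH 6.5 and 7.4, receiver pH 7.4.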

[3] = biological target: Histone-lysine N-methyltransferase EZH2 (Homo sapiens, UniProt Q15910); experiment: Inhibition of EZH2 in human KARPAS422 cells assessed as reduction in H3K27me3 level after 72 hrs by ELISA
Sequence of Histone-lysine N-methyltransferase EZH2 (Homo sapiens, UniProt Q15910) (Q15910 whole entry): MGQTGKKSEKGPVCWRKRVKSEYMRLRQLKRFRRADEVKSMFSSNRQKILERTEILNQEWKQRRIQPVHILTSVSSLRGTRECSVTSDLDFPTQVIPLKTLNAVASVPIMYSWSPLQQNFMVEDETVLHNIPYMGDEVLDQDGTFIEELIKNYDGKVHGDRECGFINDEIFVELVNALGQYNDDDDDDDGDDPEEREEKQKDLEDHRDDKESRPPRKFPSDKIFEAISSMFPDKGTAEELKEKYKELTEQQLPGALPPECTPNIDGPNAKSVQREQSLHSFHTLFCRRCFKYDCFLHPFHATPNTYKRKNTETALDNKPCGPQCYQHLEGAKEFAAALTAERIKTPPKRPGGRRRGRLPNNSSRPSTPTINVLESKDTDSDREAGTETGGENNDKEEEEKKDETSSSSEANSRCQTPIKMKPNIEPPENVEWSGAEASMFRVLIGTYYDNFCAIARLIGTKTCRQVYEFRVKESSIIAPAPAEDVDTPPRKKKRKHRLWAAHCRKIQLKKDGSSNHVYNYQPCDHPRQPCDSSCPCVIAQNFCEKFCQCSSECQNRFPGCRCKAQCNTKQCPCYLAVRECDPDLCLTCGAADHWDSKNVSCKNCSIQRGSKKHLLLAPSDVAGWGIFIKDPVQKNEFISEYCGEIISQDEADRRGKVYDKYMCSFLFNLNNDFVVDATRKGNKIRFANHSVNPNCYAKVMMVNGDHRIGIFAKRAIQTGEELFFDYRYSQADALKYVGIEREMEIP

Liver = experiment: (§1) Intrinsic clearance in human liver microsomes assessed per mg protein at 1 uM preincubated for 10 mins followed by NADPH addition measured after 45 mins by LC-MS/MS analysis; format: ADME, microsome; conditions: microsomes, 0.75 h, 1 µM
Summary of the method: (§2)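 Test compound (1 μM) with pooled liver microsomes (0.8 mg/mL protein) in 100 mM potassium phosphate pH 7.4, 10 min preincubation, started with 2 mM NADPH, 45 min at 37 °C, in triplicate. Samples quenched with cold methanol containing buspirone internal standard, analysed by LC−MS/MS. CLint derived from t1/2 of parent loss (log-linear slope).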

[4] = biological target: Histone-lysine N-methyltransferase EZH2 (Homo sapiens, UniProt Q15910, Y641N); experiment: Inhibition of EZH2 Y641N mutant (unknown origin) using oligonucleosomes as substrate after 60 mins in presence of [3H]SAM by scintillation counting analysis
Sequence of Histone-lysine N-methyltransferase EZH2 (Homo sapiens, UniProt Q15910, Y641N) (Q15910 whole entry Y641N): as the sequence (Q15910 whole entry) above, with Y641N counted along it

[5] = Lipophilicity, log D of the compound at pH 7.4; conditions: buffer
[6] = as §1; format: ADME, microsome; conditions: liver microsomes, read-out: CLH; summary of the method: as §2

Row | Structure (SMILES) | solubility kinetic [1] | IC50 (KARPAS-422; karpas-422) | Papp at […], 2 µM [2] | IC50 [3] | microsomal CLint (Liver) | Ki [4] | logD ([5]; pH 7.4, logD) | Kinetic_solubility [1] | permeability [2] | microsomal CLint at 1 µM [6] | logD ([5]; pH 7.4) | IC50 (KARPAS-422; Homo sapiens, KARPAS-422, 72 h)
1 | COc1cc(C)[nH]c(=O)c1CN1CCc2c(Cl)cc(C(OC)C3CCOC3)c(Cl)c2C1=O (single isomer, unassigned; (+)) | 433 µM (≈ 208 µg/mL) | 9 nM | 7.2 ×10⁻⁶ cm/s | 4 nM | 60 µL/min/mg | < 0.1 nM | 2.5 |  |  |  |  | 
2 | Cc1cc(C)c(CN2CCc3c(Cl)cc(C(CO)C4CCOCC4)c(Cl)c3C2=O)c(=O)[nH]1 (single isomer, unassigned; (-)) |  | 11 nM | 2.9 ×10⁻⁶ cm/s | 11 nM | 41.5 µL/min/mg | 0.15 nM | 2.3 | 540 µM |  |  |  | 
3 | COC(c1cc(Cl)c2c(c1Cl)C(=O)N(Cc1c(C)cc(C)[nH]c1=O)CC2)C1CCOC1 (single isomer, unassigned; (-)10c) |  | 406 nM |  | 494 nM | 93.3 µL/min/mg | 30 nM |  | 457 µM | 15.4 ×10⁻⁶ cm/s |  |  | 
4 | COc1cc(C)[nH]c(=O)c1CN1CCc2c(Cl)cc(C(OC)C3CCN(C(=O)CO)CC3)c(Cl)c2C1=O (single isomer, unassigned; (-)) |  | 250 nM |  |  | 12.6 µL/min/mg |  |  | 453 µM | 1.1 ×10⁻⁶ cm/s |  |  | 
5 | CCC(OC)c1cc(Cl)c2c(c1Cl)C(=O)N(Cc1c(C)cc(C)[nH]c1=O)CC2 (single isomer, unassigned; (+)) |  | 183 nM | 18.2 ×10⁻⁶ cm/s | 72 nM | 105 µL/min/mg | 9 nM |  | 33 µM |  |  |  | 
6 | Cc1cc(C)c(CN2CCc3c(Cl)cc(C(CO)c4ccon4)c(Cl)c3C2=O)c(=O)[nH]1 (single isomer, unassigned; (+)) | 596 µM (≈ 276 µg/mL) | 122 nM | 5.8 ×10⁻⁶ cm/s |  | 21.2 µL/min/mg |  | 2 |  |  |  |  | 
7 | COc1cc(C)[nH]c(=O)c1CN1CCc2c(Cl)cc(C(OC)C3(C)COC3)c(Cl)c2C1=O (stereo in doubt; (-)-24b) |  | 559 nM |  | 253 nM |  | 350 nM |  | 512 µM | 4.8 ×10⁻⁶ cm/s | 168 µL/min/mg | 2.2 | 
8 | Cc1cc(C)c(CN2CCc3c(Cl)cc([C@H](CO)[C@@H]4CCCO4)c(Cl)c3C2=O)c(=O)[nH]1 | 400 µM (≈ 186 µg/mL) |  | 14.6 ×10⁻⁶ cm/s | 41 nM |  | 10 nM | 2.4 |  |  | 37.6 µL/min/mg |  | 57 nM
9 | Cc1cc(C)c(CN2CCc3c(Cl)cc([C@H](CO)[C@H]4CCCO4)c(Cl)c3C2=O)c(=O)[nH]1 | 430 µM (≈ 200 µg/mL) |  | 4.1 ×10⁻⁶ cm/s | 40 nM |  | 8 nM | 2.1 |  |  | 51.6 µL/min/mg |  | 63 nM
10 | COC(c1cc(Cl)c2c(c1Cl)C(=O)N(Cc1c(C)cc(C)[nH]c1=O)CC2)C1CCN(C2COC2)CC1 (single isomer, unassigned; (-)) |  | 2260 nM |  | 1310 nM |  | 530 nM |  | 519 µM | 7.9 ×10⁻⁶ cm/s | 78.3 µL/min/mg | 2.8 | 
11 | COc1cc(C)[nH]c(=O)c1CN1CCc2c(Cl)cc(C(OC)C3CCN(C(=O)CO)CC3)c(Cl)c2C1=O (single isomer, unassigned; (+)) | 480 µM (≈ 265 µg/mL) | 10 nM | 1.5 ×10⁻⁶ cm/s |  | 25.6 µL/min/mg |  | 1.7 |  |  |  |  | 
12 | COc1cc(C)[nH]c(=O)c1CN1CCc2c(Cl)cc(C(OC)C3CCOC3)c(Cl)c2C1=O (single isomer, unassigned; form 2) |  | 269 nM |  | 391 nM |  | 92 nM |  | 505 µM | 8.2 ×10⁻⁶ cm/s | 75 µL/min/mg | 2.4 | 
13 | Cc1cc(C)c(CN2CCc3c(Cl)cc([C@@H](CO)[C@@H]4CCCO4)c(Cl)c3C2=O)c(=O)[nH]1 | 550 µM (≈ 256 µg/mL) |  | 4.3 ×10⁻⁶ cm/s | 1570 nM |  | 135 nM | 2.1 |  |  | 70.3 µL/min/mg |  | 1220 nM
14 | COC(c1cc(Cl)c2c(c1Cl)C(=O)N(Cc1c(C)cc(C)[nH]c1=O)CC2)C1CCN(C(C)=O)CC1 (single isomer, unassigned; (+)) | 532 µM (≈ 277 µg/mL) | 22 nM | 11.5 ×10⁻⁶ cm/s |  | 92.6 µL/min/mg |  | 2.9 |  |  |  |  | 
15 | COC(c1cc(Cl)c2c(c1Cl)C(=O)N(Cc1c(C)cc(C)[nH]c1=O)CC2)C1CCS(=O)(=O)CC1 (stereo in doubt; (+)-18a) | 373 µM (≈ 197 µg/mL) | 24 nM | 6.3 ×10⁻⁶ cm/s |  | 40 µL/min/mg |  | 2.2 |  |  |  |  | 
16 | COc1cc(C)[nH]c(=O)c1CN1CCc2c(Cl)cc(-c3c(C)noc3C)c(Cl)c2C1=O | 384 µM (≈ 178 µg/mL) |  | 11 ×10⁻⁶ cm/s | 8 nM |  | 0.15 nM | 2.7 |  |  | 70 µL/min/mg |  | 27 nM
17 | COC(c1cc(Cl)c2c(c1Cl)C(=O)N(Cc1c(C)cc(C)[nH]c1=O)CC2)C1CCS(=O)(=O)CC1 (single isomer, unassigned; (-)) |  | 970 nM |  |  | 15 µL/min/mg |  |  | 415 µM | 5.7 ×10⁻⁶ cm/s |  |  | 

The next lines start with the values.

Row | solubility kinetic [1] | IC50 (KARPAS-422; karpas-422) | Papp at […], 2 µM [2] | IC50 [3] | microsomal CLint (Liver) | Ki [4] | logD ([5]; pH 7.4, logD) | Kinetic_solubility [1] | permeability [2] | microsomal CLint at 1 µM [6] | logD ([5]; pH 7.4) | IC50 (KARPAS-422; Homo sapiens, KARPAS-422, 72 h) | Structure (SMILES)
18 |  | 3140 nM |  | 749 nM |  | 70 nM |  | 513 µM | 7.1 ×10⁻⁶ cm/s | 23 µL/min/mg | 2.3 |  | COC(c1cc(Cl)c2c(c1Cl)C(=O)N(Cc1c(C)cc(C)[nH]c1=O)CC2)C1CCN(C(=O)CO)CC1 (single isomer, unassigned; (-))
19 | 56 µM (≈ 22.9 µg/mL) | 3550 nM |  | 5350 nM | 8 µL/min/mg | 420 nM |  |  | 15.7 ×10⁻⁶ cm/s |  |  |  | CCC(O)c1cc(Cl)c2c(c1Cl)C(=O)N(Cc1c(C)cc(C)[nH]c1=O)CC2 (stereo in doubt; (-)-3b)
20 | 537 µM (≈ 250 µg/mL) |  | 3 ×10⁻⁶ cm/s | 2910 nM |  | 1260 nM | 2 |  |  | 25.3 µL/min/mg |  | 3950 nM | Cc1cc(C)c(CN2CCc3c(Cl)cc([C@@H](CO)[C@@H]4CCOC4)c(Cl)c3C2=O)c(=O)[nH]1
21 | 582 µM (≈ 264 µg/mL) |  | 1.2 ×10⁻⁶ cm/s | > 32000 nM |  | 1500 nM | 1.3 |  |  | < 7 µL/min/mg |  | 10600 nM | COc1cc(C)[nH]c(=O)c1CN1CCc2c(Cl)cc([C@@H](O)C3COC3)c(Cl)c2C1=O
22 | 543 µM (≈ 254 µg/mL) |  | 6.8 ×10⁻⁶ cm/s | 75 nM |  | 16 nM | 1.6 |  |  | 17 µL/min/mg |  | 467 nM | COc1cc(C)[nH]c(=O)c1CN1CCc2c(Cl)cc([C@@H](OC)C3COC3)c(Cl)c2C1=O
23 |  | 4830 nM |  |  | 23 µL/min/mg |  |  | 159 µM | 6.1 ×10⁻⁶ cm/s |  |  |  | COC(c1cc(Cl)c2c(c1Cl)C(=O)N(Cc1c(C)cc(C)[nH]c1=O)CC2)C1CS(=O)(=O)C1 (single isomer, unassigned)
24 |  | 282 nM | 26 ×10⁻⁶ cm/s |  | 158 µL/min/mg |  | 3.3 | 55.3 µM |  |  |  |  | COC(C)c1cc(Cl)c2c(c1Cl)C(=O)N(Cc1c(C)cc(C)[nH]c1=O)CC2 (stereo in doubt; (-)9a)
25 |  | 2320 nM |  | 1130 nM |  | 260 nM |  | 499 µM | 2.3 ×10⁻⁶ cm/s | < 13.4 µL/min/mg | 1.5 |  | COC(c1cc(Cl)c2c(c1Cl)C(=O)N(Cc1c(C)cc(C)[nH]c1=O)CC2)C1CCN(C)CC1 (single isomer, unassigned; (-))
26 |  | 50 nM |  | 47 nM | 128 µL/min/mg | 1.9 nM |  | 439 µM | 18.7 ×10⁻⁶ cm/s |  |  |  | COC(c1cc(Cl)c2c(c1Cl)C(=O)N(Cc1c(C)cc(C)[nH]c1=O)CC2)C1CCOC1 (single isomer, unassigned; (+))
27 |  | 24 nM |  | 16 nM | 66.9 µL/min/mg | 0.19 nM |  | 439 µM | 7.2 ×10⁻⁶ cm/s |  |  |  | COc1cc(C)[nH]c(=O)c1CN1CCc2c(Cl)cc(C(OC)C3CCOC3)c(Cl)c2C1=O (stereo in doubt; 22b)
28 | 161 µM (≈ 80.4 µg/mL) | 24 nM | 5.3 ×10⁻⁶ cm/s |  | 52.5 µL/min/mg |  |  |  |  |  |  |  | COC(c1cc(Cl)c2c(c1Cl)C(=O)N(Cc1c(C)cc(C)[nH]c1=O)CC2)C1CS(=O)(=O)C1 (stereo in doubt; (+)-19a)
29 |  | 113 nM |  | 110 nM | 97.2 µL/min/mg | 42 nM |  | 521 µM | 8.4 ×10⁻⁶ cm/s |  |  |  | COc1cc(C)[nH]c(=O)c1CN1CCc2c(Cl)cc(C(OC)C3CCOC3)c(Cl)c2C1=O (single isomer, unassigned; form 1)
